Laboratory results taken from ChEMBL document CHEMBL3875153, “Design and synthesis of isatin/triazole conjugates that induce apoptosis and inhibit migration of MGC-803 cells” (Eur J Med Chem, 2016).
Activity calls are given as the source filed them. The calls are words filed in the database; no cut-off is given here.

What was measured:
[1] = Cytotoxicity against human GES-1 cells assessed as growth inhibition after 72 hrs by CCK8 assay; type: toxicity, cell-based, GES1; conditions: human, GES-1 cells
How it was run: (§1)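 Exponentially growing cells were trypsinized and seeded at 2 × 10^4 cells/mL (100 µL/well). After 24 h, medium was replaced with compound at 0.5–256 µM (twofold steps). Plates were incubated 72 h at 37 °C, 5% CO2, then with CCK-8 for 4 h. A450 was read. Three independent runs; IC50 given as mean and SD.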

[2] = Cytotoxicity against human HL-7702 cells assessed as growth inhibition after 72 hrs by CCK8 assay; type: toxicity, cell-based, L02; conditions: human, HL-7702 cells; how it was run: as §1
[3] = Cytotoxicity against human SW780 cells assessed as growth inhibition after 72 hrs by CCK8 assay; type: functional, cell-based; conditions: Homo sapiens, SW780, 72 h; read-out: IC50; how it was run: as §1
[4] = Cytotoxicity against human MCF7 cells assessed as growth inhibition after 72 hrs by CCK8 assay; type: functional, cell-based; conditions: Homo sapiens, MCF7, 72 h; read-out: IC50; how it was run: as §1
[5] = Cytotoxicity against human MGC803 cells assessed as growth inhibition after 72 hrs by CCK8 assay; type: functional, cell-based, MGC-803; conditions: Homo sapiens, MGC-803, 72 h; read-out: IC50; how it was run: as §1
[6] = Cytotoxicity against human TE1 cells assessed as growth inhibition after 72 hrs by CCK8 assay; type: functional, cell-based, TE-1; conditions: Homo sapiens, TE-1, 72 h; read-out: IC50; how it was run: as §1
MGC-803 [7] = assay: Induction of apoptosis in human MGC803 cells assessed as late apoptotic cells at 5 uM after 24 hrs by Annexin-V FITC/propidium iodide staining based flow cytometry (reference value: 0.4 +/- 0.5%); type: functional
MGC-803 [8] = assay: Induction of apoptosis in human MGC803 cells assessed as inhibition of Bcl2 protein expression at 5 to 20 uM after 24 hrs by Western blot method; type: functional, cell-based
How it was run: (§2)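 Cells given 0, 5, 10, 20 µM for 24 h, lysed 30 min in RIPA buffer (50 mM Tris-HCl pH 7.5, 150 mM NaCl, detergents) with protease inhibitors. Cleared lysate protein measured by BCA, resolved by SDS-PAGE, moved to nitrocellulose. Membranes blocked in 5% milk, probed with primary antibodies overnight at 4 °C, then secondary (1:5000) 2 h. ECL detection.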

MGC-803 [9] = assay: Induction of apoptosis in human MGC803 cells assessed as late apoptotic cells at 10 uM after 24 hrs by Annexin-V FITC/propidium iodide staining based flow cytometry (reference value: 0.4 +/- 0.5%); type: functional
MGC-803 [10] = assay: Induction of apoptosis in human MGC803 cells assessed as early apoptotic cells at 10 uM after 24 hrs by Annexin-V FITC/propidium iodide staining based flow cytometry (reference value: 0.9 +/- 0.3%); type: functional
[11] = Cell cycle arrest in human MGC803 cells assessed as accumulation at G2/M phase after 24 hrs by propidium iodide staining based flow cytometry; type: functional; conditions: MGC-803
MGC-803 [12] = assay: Induction of apoptosis in human MGC803 cells assessed as increase in PARP cleavage at 5 to 20 uM after 24 hrs by Western blot method; type: functional, cell-based; how it was run: as §2
MGC-803 [13] = assay: Induction of apoptosis in human MGC803 cells assessed as increase in caspase-9 cleavage at 5 to 20 uM after 24 hrs by Western blot method; type: functional, cell-based; how it was run: as §2
[14] = Cell cycle arrest in human MGC803 cells assessed as accumulation at G0/G1 phase at 10 uM after 24 hrs by propidium iodide staining based flow cytometry (reference value: 54.77%); type: functional; conditions: MGC-803
[15] = Cell cycle arrest in human MGC803 cells assessed as accumulation at G2/M phase at 5 uM after 24 hrs by propidium iodide staining based flow cytometry (reference value: 20.66%); type: functional; conditions: MGC-803
MGC-803 [16] = assay: Induction of apoptosis in human MGC803 cells assessed as late apoptotic cells at 20 uM after 24 hrs by Annexin-V FITC/propidium iodide staining based flow cytometry (reference value: 0.4 +/- 0.5%); type: functional
MGC-803 [17] = assay: Induction of ROS generation in human MGC803 cells at 5 uM after 24 hrs by DCFH-DA staining based flow cytometry (reference value: 2.84%); type: functional
How it was run: (§3)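 MGC-803 cells exposed to 0, 5, 10, 20 µM for 24 h, collected, then loaded with DCFH-DA (10 µM) for 30 min at 37 °C. Washed three times in serum-free medium; DCF green fluorescence quantified by flow cytometry as percent fluorescent cells.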

MGC-803 [18] = assay: Induction of apoptosis in human MGC803 cells assessed as early apoptotic cells at 5 uM after 24 hrs by Annexin-V FITC/propidium iodide staining based flow cytometry (reference value: 0.9 +/- 0.3%); type: functional
MGC-803 [19] = assay: Induction of morphological changes in human MGC803 cells assessed as chromatin condensation at 5 to 20 uM after 24 hrs by Hoechst 33258 staining based confocal microscopic analysis; type: functional, cell-based
How it was run: (§4)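 MGC-803 cells grown on glass slides to about 70% confluence, treated 24 h at 0, 5, 10, 20 µM. PBS-washed, stained 20 min in dark with 10 µg/mL Hoechst 33258 containing 0.1% Triton X-100, washed, mounted, imaged by laser scanning confocal microscopy. Cell morphology also viewed by inverted microscope.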

MGC-803 [20] = assay: Induction of apoptosis in human MGC803 cells assessed as early apoptotic cells at 20 uM after 24 hrs by Annexin-V FITC/propidium iodide staining based flow cytometry (reference value: 0.9 +/- 0.3%); type: functional
[21] = Cell cycle arrest in human MGC803 cells assessed as accumulation at S phase at 5 uM after 24 hrs by propidium iodide staining based flow cytometry (reference value: 21.32%); type: functional; conditions: MGC-803
[22] = Cell cycle arrest in human MGC803 cells assessed as accumulation at G2/M phase at 20 uM after 24 hrs by propidium iodide staining based flow cytometry (reference value: 20.66%); type: functional; conditions: MGC-803
MGC-803 [23] = assay: Induction of ROS generation in human MGC803 cells at 20 uM after 24 hrs by DCFH-DA staining based flow cytometry (reference value: 2.84%); type: functional; how it was run: as §3
[24] = Cell cycle arrest in human MGC803 cells assessed as accumulation at G0/G1 phase at 5 uM after 24 hrs by propidium iodide staining based flow cytometry (reference value: 54.77%); type: functional; conditions: MGC-803
MGC-803 [25] = assay: Induction of morphological changes in human MGC803 cells assessed as cell rounding up at 5 to 20 uM after 24 hrs by Hoechst 33258 staining based confocal microscopic analysis; type: functional; how it was run: as §4
MGC-803 [26] = assay: Induction of morphological changes in human MGC803 cells assessed as cell debris at 5 to 20 uM after 24 hrs by Hoechst 33258 staining based confocal microscopic analysis; type: functional; how it was run: as §4
MGC-803 [27] = assay: Induction of morphological changes in human MGC803 cells assessed as nuclear fragmentation at 5 to 20 uM after 24 hrs by Hoechst 33258 staining based confocal microscopic analysis; type: functional, cell-based; how it was run: as §4
MGC-803 [28] = assay: Induction of apoptosis in human MGC803 cells assessed as increase in caspase-6 protein expression at 5 to 20 uM after 24 hrs by Western blot method; type: functional, cell-based; how it was run: as §2
MGC-803 [29] = assay: Induction of apoptosis in human MGC803 cells assessed as increase in caspase-3 protein expression at 5 to 20 uM after 24 hrs by Western blot method; type: functional, cell-based; how it was run: as §2
MGC-803 [30] = assay: Anti-migratory activity against human MGC803 cells after 24 hrs by Hoechst 33258 staining based transwell assay; type: functional, cell-based
How it was run: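 MGC-803 cells, 10,000 per upper chamber in 100 µL medium with 1% FBS plus compound (0, 2, 4, 8 µM). Lower chamber held medium with 20% FBS as chemoattractant. After 24 h, chambers PBS-washed, cells stained with Hoechst 33258 (10 µg/mL), migrated cells counted by high content screening.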

MGC-803 [31] = assay: Induction of ROS generation in human MGC803 cells after 24 hrs by DCFH-DA staining based flow cytometry; type: functional, cell-based; how it was run: as §3
MGC-803 [32] = assay: Inhibition of LSD1 expression in human MGC803 cells after 24 hrs by Western blot method; type: functional, cell-based; how it was run: as §2
MGC-803 [33] = assay: Induction of apoptosis in human MGC803 cells assessed as inhibition of Mcl1 protein expression at 5 to 20 uM after 24 hrs by Western blot method; type: functional, cell-based; how it was run: as §2
[34] = Cell cycle arrest in human MGC803 cells assessed as accumulation at G2/M phase at 10 uM after 24 hrs by propidium iodide staining based flow cytometry (reference value: 20.66%); type: functional; conditions: MGC-803
MGC-803 [35] = assay: Induction of apoptosis in human MGC803 cells assessed as activation of Bax protein expression at 5 to 20 uM after 24 hrs by Western blot method; type: functional, cell-based; how it was run: as §2
MGC-803 [36] = assay: Induction of ROS generation in human MGC803 cells at 10 uM after 24 hrs by DCFH-DA staining based flow cytometry (reference value: 2.84%); type: functional; how it was run: as §3
[37] = Cell cycle arrest in human MGC803 cells assessed as accumulation at S phase at 20 uM after 24 hrs by propidium iodide staining based flow cytometry (reference value: 21.32%); type: functional; conditions: MGC-803
MGC-803 [38] = assay: Induction of apoptosis in human MGC803 cells after 24 hrs by Annexin-V FITC/propidium iodide staining based flow cytometry; type: functional, cell-based
MGC-803 [39] = assay: Induction of morphological changes in human MGC803 cells assessed as nuclear condensation at 5 to 20 uM after 24 hrs by Hoechst 33258 staining based confocal microscopic analysis; type: functional, cell-based; how it was run: as §4
MGC-803 [40] = assay: Induction of apoptosis in human MGC803 cells assessed as increase in caspase-7 protein expression at 5 to 20 uM after 24 hrs by Western blot method; type: functional, cell-based; how it was run: as §2
[41] = Cell cycle arrest in human MGC803 cells assessed as accumulation at S phase at 10 uM after 24 hrs by propidium iodide staining based flow cytometry (reference value: 21.32%); type: functional; conditions: MGC-803
[42] = Cell cycle arrest in human MGC803 cells assessed as accumulation at G0/G1 phase at 20 uM after 24 hrs by propidium iodide staining based flow cytometry (reference value: 54.77%); type: functional; conditions: MGC-803
MGC-803 [43] = assay: Induction of apoptosis in human MGC803 cells assessed as increase in caspase-8 cleavage at 5 to 20 uM after 24 hrs by Western blot method; type: functional, cell-based; how it was run: as §2

O=C1C(=O)N(Cc2cn(CC(=O)N3CCCCC3)nn2)c2c(Cl)ccc(Cl)c21
IC50 at 72 h [1]: 50.7 µM | IC50 at 72 h [2]: 39.3 µM | IC50 [3]: 29.7 µM | IC50 [4]: 34.6 µM | IC50 [5]: 18.7 µM | IC50 [6]: 40.6 µM

O=C(Cn1cc(CN2C(=O)C(=O)c3c(Cl)ccc(Cl)c32)nn1)OC1CCCCC1
Activity (MGC-803 [7]): 5% | inhibition (MGC-803 [8]): Active | Activity (MGC-803 [9]): 5.7% | Activity (MGC-803 [10]): 10.3% | Activity [11]: Dose-dependent effect | Activity (MGC-803 [12]): Active | Activity (MGC-803 [13]): Active | Activity [14]: 40.3% | Activity [15]: 24.1% | Activity (MGC-803 [16]): 4.5% | Activity (MGC-803 [17]): 6.04% | Activity (MGC-803 [18]): 7.8% | Activity (MGC-803 [19]): Active | Activity (MGC-803 [20]): 18% | Activity [21]: 21.5% | Activity [22]: 32.3% | Activity (MGC-803 [23]): 19.3% | Activity [24]: 48.7% | Activity (MGC-803 [25]): Active | Activity (MGC-803 [26]): Active | Activity (MGC-803 [27]): Active | Activity (MGC-803 [28]): Active | Activity (MGC-803 [29]): Active | Activity (MGC-803 [30]): Dose-dependent effect | Activity (MGC-803 [31]): Dose-dependent effect | inhibition (MGC-803 [32]): Dose-dependent effect | IC50 at 72 h [1]: 36 µM | IC50 at 72 h [2]: 40.3 µM | inhibition (MGC-803 [33]): Active | Activity [34]: 28.7% | Activity (MGC-803 [35]): Active | Activity (MGC-803 [36]): 10.3% | Activity [37]: 23.5% | Activity (MGC-803 [38]): Dose-dependent effect | Activity (MGC-803 [39]): Active | Activity (MGC-803 [40]): Active | IC50 [3]: 25.2 µM | IC50 [4]: 18.9 µM | Activity [41]: 24% | IC50 [5]: 9.78 µM | Activity [42]: 34.8% | IC50 [6]: 14.2 µM | Activity (MGC-803 [43]): Active

O=C(Cn1cc(CN2C(=O)C(=O)c3c(Cl)ccc(Cl)c32)nn1)NC1CCCCC1
IC50 at 72 h [1]: 47.4 µM | IC50 at 72 h [2]: 83.9 µM | IC50 [3]: 93.3 µM | IC50 [4]: 51.8 µM | IC50 [5]: 17.4 µM | IC50 [6]: 25.2 µM

O=C1C(=O)N(Cc2cn(CC(=O)N3CCCC3)nn2)c2c(Cl)ccc(Cl)c21
IC50 at 72 h [1]: 88.7 µM | IC50 at 72 h [2]: > 128 µM | IC50 [3]: 48.2 µM | IC50 [4]: 62.4 µM | IC50 [5]: 14.8 µM | IC50 [6]: 51.6 µM
